Reference: ChEMBL document CHEMBL3580583, “17-Norpimaranes and (9βH)-17-Norpimaranes from the Tuber of Icacina trichantha” (J Nat Prod, 2015)

Assays:
Assay type in all cases: functional, cell-based
[1] = tested on: OVCAR-3; assay: Cytotoxicity against human OVCAR3 cells assessed as cell viability after 72 hrs by commercial absorbance assay; conditions: OVCAR-3, 72 h
Outline: (§1)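 Cells from ATCC grown at 37°C, 5% CO₂ in RPMI 1640 with 10% FBS, penicillin 100 units/mL and streptomycin 100 µg/mL. Log-phase cells were trypsinized, washed twice, seeded at 5,000/well and incubated overnight. Samples in DMSO were added at 20, 4, 0.8, 0.16 and 0.032 µM (0.5% DMSO) for 72 h at 37°C. Viability was read by CellTiter 96 AQueous One absorbance; IC₅₀ relative to DMSO control.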

[2] = tested on: MDA-MB-435; assay: Cytotoxicity against human MDA-MB-435 cells assessed as cell viability after 72 hrs by commercial absorbance assay; conditions: MDA-MB-435, 72 h; outline: as §1
[3] = tested on: MDA-MB-231; assay: Cytotoxicity against human MDA-MB-231 cells assessed as cell viability after 72 hrs by commercial absorbance assay; conditions: MDA-MB-231, 72 h; outline: as §1

SMILES | IC50 [1] | IC50 [2] | IC50 [3]
C[C@@]12CC[C@@H]3C(=C[C@H]4OC(=O)[C@]5(C)[C@H]4[C@]34CCC5(O)OC4)[C@]1(O)OC[C@H]2O | 7.55 µM | 1.25 µM | 7.3 µM
C[C@@]12CC[C@@H]3C(=C[C@H]4OC(=O)[C@]5(C)[C@H]4[C@]34CCC5(O)OC4)[C@@H]1OC[C@H]2O | 4.12 µM | 1.65 µM | 3.74 µM
C[C@]12C(=O)O[C@@H]3C[C@H]4C5=C(CC[C@H]4[C@@]4(CCC1(O)OC4)[C@@H]32)C(=O)CO5 | 1.05 µM | 0.66 µM | 0.67 µM
C[C@]12C(=O)O[C@@H]3C[C@H]4c5occc5C(=O)C[C@H]4[C@@]4(COC1(O)C[C@@H]4O)[C@@H]32 | 18.7 µM | 6.44 µM | 10.8 µM
C[C@]12C(=O)O[C@@H]3Cc4c(ccc5ccoc45)C4(CCC1(O)OC4)[C@@H]32 (stereo partly specified) | 17.8 µM | > 20 µM | > 20 µM
COc1cc2c(c3occc13)C[C@H]1OC(=O)[C@]3(C)[C@H]1C21CCC3(O)OC1 (stereo partly specified) | > 20 µM | > 20 µM | > 20 µM
COc1cc2c(c3occc13)C[C@H]1OC(=O)[C@]3(C)[C@H]1[C@@]21CO[C@](O)(C1)[C@@H]3O | > 20 µM | > 20 µM | > 20 µM
COc1cc2c(c3occc13)C[C@H]1OC(=O)[C@]3(C)[C@H]1[C@@]21CO[C@](O)(C1)[C@H]3O | > 20 µM | > 20 µM | > 20 µM
C[C@]12C(=O)O[C@@H]3C[C@H]4c5occc5C(=O)C[C@H]4C4(CCC1(O)OC4)[C@@H]32 (stereo partly specified) | > 20 µM | > 20 µM | > 20 µM
C[C@]12C(=O)O[C@@H]3C[C@@]4(O)c5occc5C(=O)C[C@H]4C4(CCC1(O)OC4)[C@@H]32 (stereo partly specified) | 10.5 µM | 6.16 µM | 8.94 µM
C[C@]12C(=O)O[C@@H]3C[C@@H]4[C@@H](CCC5=CC(=O)O[C@@H]54)C4(CCC1(O)OC4)[C@@H]32 (stereo partly specified) | > 20 µM | > 20 µM | > 20 µM
CC[C@]1(O)C[C@@H]2CN(CCc3c([nH]c4ccccc34)[C@@](C(=O)OC)(c3cc4c(cc3OC)N(C)[C@H]3[C@@](O)(C(=O)OC)[C@H](OC(C)=O)[C@]5(CC)C=CCN6CC[C@]43[C@@H]65)C2)C1 [VINBLASTINE] | 0.00182 µM | 0.00049 µM | 0.00878 µM
